Results taken from ChEMBL document CHEMBL1165950, “Design and synthesis of new potent anticancer pyrazoles with high FLT3 kinase inhibitory selectivity” (Bioorg Med Chem, 2010).

Columns and labels:
Format in all cases: functional
A549 = assay: Cytotoxicity against human A549 cells assessed as cell growth at 1 uM after 48 hrs by sulforhodamine B assay; settings: A549, 48 h, read-out: Activity
Method in brief: (§1)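 NCI-60 five-dose screen. Cells were grown in RPMI 1640 with 5% FBS and 2 mM L-glutamine, plated at 5000–40,000 cells/well and preincubated for 24 h. Time-zero plates were TCA-fixed. DMSO-solubilized drug was added at five concentrations (10-fold or ½-log serial dilutions) for 48 h at 37 °C, 5% CO2. Cells were TCA-fixed, stained with 0.4% SRB and read at 515 nm. Percent growth used time-zero, control and test absorbances.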

K562 = assay: Cytotoxicity against human K562 cells assessed as cell growth at 1 uM after 48 hrs by sulforhodamine B assay; settings: K562, 48 h, read-out: Activity
SK-MEL-2 = assay: Cytotoxicity against human SK-MEL-2 cells assessed as cell growth at 0.01 uM after 48 hrs by sulforhodamine B assay; settings: SK-MEL-2, 48 h, read-out: Activity
IGROV-1 = assay: Cytotoxicity against human IGROV1 cells assessed as cell growth at 10 uM; settings: read-out: Activity
Method in brief: (§2)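 Single-dose NCI-60 screen at 10 µM. Cells were grown in RPMI 1640 with 5% FBS and 2 mM L-glutamine, then treated for 48 h at 37 °C. Protein was measured by SRB staining with absorbance at 515 nm. Percentage growth was recorded, and inhibition percentage was calculated as 100 minus growth percentage.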

SF-295 = assay: Cytotoxicity against human SF295 cells assessed as cell growth at 1 uM after 48 hrs by sulforhodamine B assay; settings: SF-295, 48 h, read-out: Activity
OVCAR-4 = assay: Cytotoxicity against human OVCAR4 cells assessed as cell growth at 1 uM after 48 hrs by sulforhodamine B assay; settings: OVCAR-4, 48 h, read-out: Activity
SW-620 [1] = assay: Cytotoxicity against human SW620 cells assessed as cell growth at 100 nM after 48 hrs by sulforhodamine B assay; settings: SW-620, 48 h, read-out: Activity
HT-29 = assay: Growth inhibition of human HT-29 cells after 48 hrs by sulforhodamine B assay; settings: HT-29, 48 h
Method in brief: (§3)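 NCI 60-cell screen, five-dose mode. Cells grown in RPMI 1640 with 5% FBS and 2 mM L-glutamine and plated at 5000-40,000 cells/well according to doubling time. After 24 h preincubation, a Tz plate was TCA-fixed. Five concentrations (10-fold or 1/2 log dilutions) were applied for 48 h at 37 °C. SRB staining read at 515 nm. IC50 taken from [(Ti-Tz)/(C-Tz)]×100 = 50.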

SNB-19 = assay: Cytotoxicity against human SNB19 cells assessed as cell growth at 100 nM after 48 hrs by sulforhodamine B assay; settings: SNB-19, 48 h, read-out: Activity
TK-10 = assay: Cytotoxicity against human TK10 cells assessed as cell growth at 0.001 uM after 48 hrs by sulforhodamine B assay; settings: TK-10, 48 h, read-out: Activity
Malme-3M = assay: Cytotoxicity against human MALME-3M cells assessed as cell growth at 1 uM after 48 hrs by sulforhodamine B assay; settings: read-out: Activity
SF-268 [2] = assay: Cytotoxicity against human SF268 cells assessed as cell growth at 0.001 uM after 48 hrs by sulforhodamine B assay; settings: SF-268, 48 h, read-out: Activity
ACHN = assay: Cytotoxicity against human ACHN cells assessed as cell growth at 0.001 uM after 48 hrs by sulforhodamine B assay; settings: read-out: Activity; method in brief: as §1
MOLT-4 = assay: Cytotoxicity against human MOLT4 cells assessed as cell growth at 0.001 uM after 48 hrs by sulforhodamine B assay; settings: MOLT-4, 48 h, read-out: Activity
SN12C = assay: Cytotoxicity against human SN12C cells assessed as cell growth at 0.001 uM after 48 hrs by sulforhodamine B assay; settings: read-out: Activity
MDA-MB-435 = assay: Cytotoxicity against human MDA-MB-435 cells assessed as cell growth at 0.001 uM after 48 hrs by sulforhodamine B assay; settings: MDA-MB-435, 48 h, read-out: Activity
NCI-H460 = assay: Cytotoxicity against human NCI-H460 cells assessed as cell growth at 0.001 uM after 48 hrs by sulforhodamine B assay; settings: NCI-H460, 48 h, read-out: Activity
786-0 = assay: Cytotoxicity against human 786-0 cells assessed as cell growth at 0.001 uM after 48 hrs by sulforhodamine B assay; settings: 786-0, 48 h, read-out: Activity; method in brief: as §1
COLO 205 = assay: Cytotoxicity against human COLO205 cells assessed as cell growth at 10 uM after 48 hrs by sulforhodamine B assay; settings: COLO 205, 48 h, read-out: Activity
[3] = Growth inhibition of human NCI60 cells at 10 uM after 48 hrs by sulforhodamine B assay relative to control; settings: NCI60, 48 h, read-out: GI
Method in brief: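 Single-dose NCI screen at 10 µM across the 60-line panel, 48 h exposure at 37 °C after a 24 h preincubation. Adherent cells were fixed with cold TCA and stained with 0.4% SRB, and absorbance was read at 515 nm. Inhibition % was taken as 100 minus growth %, and the mean across all lines was reported.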

CAKI-1 = assay: Cytotoxicity against human Caki1 cells assessed as cell growth at 10 uM; settings: read-out: Activity; method in brief: as §2
MDA-MB-468 = assay: Cytotoxicity against human MDA-MB-468 cells assessed as cell growth at 10 uM after 48 hrs by sulforhodamine B assay; settings: MDA-MB-468, 48 h, read-out: Activity
SF-268 [4] = assay: Growth inhibition of human SF268 cells after 48 hrs by sulforhodamine B assay; settings: SF-268, 48 h; for CC50: read-out: LC50 (the source's name); method in brief: as §3
KM12 = assay: Cytotoxicity against human KM12 cells assessed as cell growth at 0.01 uM after 48 hrs by sulforhodamine B assay; settings: KM12, 48 h, read-out: Activity
DU-145 = assay: Cytotoxicity against human DU145 cells assessed as cell growth at 10 uM after 48 hrs by sulforhodamine B assay; settings: DU-145, 48 h, read-out: Activity
NCI-H23 = assay: Cytotoxicity against human NCI-H23 cells assessed as cell growth at 0.01 uM after 48 hrs by sulforhodamine B assay; settings: NCI-H23, 48 h, read-out: Activity
LOX IMVI = assay: Cytotoxicity against human LOXIMVI cells assessed as cell growth at 100 nM after 48 hrs by sulforhodamine B assay; settings: read-out: Activity
SW-620 [5] = assay: Cytotoxicity against human SW620 cells assessed as cell growth at 0.01 uM after 48 hrs by sulforhodamine B assay; settings: SW-620, 48 h, read-out: Activity
SK-OV-3 = assay: Cytotoxicity against human SKOV3 cells assessed as cell growth at 0.01 uM after 48 hrs by sulforhodamine B assay; settings: SK-OV-3, 48 h, read-out: Activity

Row | SMILES | growth at 1 µM (A549) [%] | growth at 1 µM (K562) [%] | growth at 0.01 µM (SK-MEL-2) [%] | growth at 10 µM (IGROV-1) [%] | growth at 1 µM (SF-295) [%] | growth at 1 µM (OVCAR-4) [%] | growth at 0.1 µM (SW-620 [1]) [%] | GI50 (HT-29) [µM] | TGI (HT-29) [µM] | growth at 0.1 µM (SNB-19) [%] | growth at 0.001 µM (TK-10) [%] | growth at 1 µM (Malme-3M) [%] | growth at 0.001 µM (SF-268 [2]) [%] | growth at 0.001 µM (ACHN) [%] | growth at 0.001 µM (MOLT-4) [%] | growth at 0.001 µM (SN12C) [%] | growth at 0.001 µM (MDA-MB-435) [%] | growth at 0.001 µM (NCI-H460) [%] | growth at 0.001 µM (786-0) [%] | growth at 10 µM (COLO 205) [%] | further results
1 | COc1cc(C)cc(-c2c(-c3ccnc(-c4ccc(N(C)C)cc4)c3)cnn2CC#N)c1 | 5 | -5 | 66 | 20.1 | -27 | 31 | 12 | 0.0377 | 0.211 | 27 | 99 | 40 | 98 | 98 | 96 | 97 | 88 | 93 | 95 | 4 | inhibition of growth at 10 µM [3]: 88.4%; growth at 10 µM (CAKI-1): 15.9%; growth at 10 µM (MDA-MB-468): -59%; GI50 (SF-268 [4]): 0.302 µM; TGI (SF-268 [4]): > 100 µM; CC50 (SF-268 [4]): > 100 µM; growth at 0.01 µM (KM12): 20%; growth at 10 µM (DU-145): -48%; growth at 0.01 µM (NCI-H23): 67%; growth at 0.1 µM (LOX IMVI): 19%; growth at 0.01 µM (SW-620 [5]): 69%; growth at 0.01 µM (SK-OV-3): 47%
2 | Cc1cc(O)cc(-c2nn(CC#N)cc2-c2ccnc(-c3ccc(N(C)C)cc3)c2)c1 | 23 | 7 | 108 | 44 | -5 | 27 | 83 | 4.65 | 20.8 | 93 | 105 | 27 | 97 | 94 | 100 | 97 | 99 | 109 | 102 | -82 | CC50 (HT-29; read-out: LC50 (the source's name)): 93.9 µM; inhibition of growth at 10 µM [3]: 65.3%; growth at 10 µM (CAKI-1): 44.5%; growth at 10 µM (MDA-MB-468): -61%; GI50 (SF-268 [4]): 3.55 µM; TGI (SF-268 [4]): 16.9 µM; CC50 (SF-268 [4]): 77.9 µM; growth at 0.01 µM (KM12): 76%; growth at 10 µM (DU-145): -66%; growth at 0.01 µM (NCI-H23): 96%; growth at 0.1 µM (LOX IMVI): 101%; growth at 0.01 µM (SW-620 [5]): 90%; growth at 0.01 µM (SK-OV-3): 98%
